From ChEMBL document CHEMBL3046504, “Synthesis and antifungal activity of beta-trifluoroalkyl aminovinyl ketone derivatives” (J Agric Food Chem, 2009)
Active and inactive are the calls of the source. The rule behind the calls is not given here.

Tests used:
Neurospora crassa = test: Antifungal activity against Neurospora crassa strain 74-OR23-1A assessed as radial growth inhibition at 100 uM; type: functional, organism-based
Procedure, shortened: (§1)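 Initial screen on PDA plates (10 mL) amended with 10 or 100 μM compound, added from DMSO stocks (DMSO not exceeding 0.001% v/v) to warm (50 °C) sterile medium before pouring. Radial growth was compared with growth on unamended medium. Error bars are standard deviation.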

Botrytis cinerea [1] = test: Antifungal activity against Botryotinia fuckeliana isolate Bcl16 assessed as radial growth inhibition during advanced test phase at 10 to 50 uM at 22 degC measured after 48 hr; type: functional, organism-based
Procedure, shortened: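 B. cinerea isolate BcI16 was grown on PDA amended with compound across 0-50 μM, added from DMSO stock (≤0.001% v/v final) to 50 °C medium. Plates were incubated at 22 °C for 48 h, then radial growth was measured against unamended controls.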

Rhizoctonia solani = test: Antifungal activity against Rhizoctonia solani assessed as radial growth inhibition at 10 to 100 uM; type: functional, organism-based; procedure, shortened: as §1
Medicago sativa = test: Phytotoxicity against Medicago sativa (alfalfa) assessed as seed germination; type: organism-based; conditions: in vivo
Pythium aphanidermatum = test: Antifungal activity against Pythium aphanidermatum assessed as radial growth inhibition at 10 to 100 uM; type: functional, organism-based; procedure, shortened: as §1
Solanum lycopersicum = test: Phytotoxicity against Solanum lycopersicum (tomato) leaves; type: organism-based; conditions: in vivo
Botrytis cinerea [2] = test: Antifungal activity against Botryotinia fuckeliana isolate Bcl16 assessed as radial growth inhibition at 10 to 100 uM; type: functional, organism-based; procedure, shortened: as §1
Alternaria alternata = test: Antifungal activity against Alternaria alternata assessed as radial growth inhibition at 100 uM; type: functional; conditions: read-out: GI; procedure, shortened: as §1
Sclerotinia sclerotiorum = test: Antifungal activity against Sclerotinia sclerotiorum isolate 1980 assessed as radial growth inhibition during advanced test phase at 10 to 50 uM at 17 degC measured after 48 hr; type: functional, organism-based
Procedure, shortened: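 S. sclerotiorum isolate 1980 was grown on PDA amended with compound across 0-50 μM, added from DMSO stock (≤0.001% v/v final) to 50 °C medium. Plates were incubated at 17 °C for 48 h, then radial growth was measured against unamended controls.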

Penicillium digitatum = test: Antifungal activity against Penicillium digitatum assessed as radial growth inhibition at 100 uM; type: functional; conditions: read-out: GI; procedure, shortened: as §1

SMILES	growth inhibition (GI) (Neurospora crassa)	growth inhibition (GI) (Botrytis cinerea [1])	growth inhibition (GI) (Rhizoctonia solani)	Activity (Medicago sativa)	growth inhibition (GI) (Pythium aphanidermatum)	Activity (Solanum lycopersicum)	growth inhibition (GI) (Botrytis cinerea [2])	inhibition of growth at 100 µM (Alternaria alternata) [%]	growth inhibition (GI) (Sclerotinia sclerotiorum)	inhibition of growth at 100 µM (Penicillium digitatum) [%]
N/C(=C\C(=O)c1cccc(Br)c1)C(F)(F)F	Active	Active	Active	Non-toxic	Active	Non-toxic	Active	≤ 50		
CC(C)(C)OC(=O)Nc1ccc(C(=O)/C=C(\N)C(F)(F)F)cc1			Active	Non-toxic	Active	Non-toxic	Active	≤ 50		
CC(=O)c1ccc(O)cc1 [4-HYDROXYACETOPHENONE]		Active	Active	Non-toxic	Active	Non-toxic	Active	≤ 50	Active	
N/C(=C\C(=O)c1ccc(Cl)cc1)C(F)(F)F	Active	Active	Active	Non-toxic	Active	Non-toxic	Active	≤ 50		> 50
N/C(=C\C(=O)c1ccc2ccccc2c1)C(F)(F)F			Active	Non-toxic	Active	Non-toxic	Active	≤ 50		
N/C(=C\C(=O)c1ccc(O)cc1)C(F)(F)F		Active	Active	Non-toxic	Active	Non-toxic	Active	≤ 50		
N/C(=C\C(=O)c1ccc(Cl)cc1)C(F)(F)C(F)(F)F		Active	Active	Non-toxic	Active	Non-toxic	Active	≤ 50	Active	
CC/C(C(=O)c1ccc(Cl)cc1)=C(/N)C(F)(F)F			Active	Non-toxic	Active	Non-toxic	Active	≤ 50		
N#Cc1ccc(C(=O)/C=C(\N)C(F)(F)F)cc1			Active	Non-toxic	Active	Non-toxic	Active	≤ 50		
N/C(=C\C(=O)c1ccc(F)cc1)C(F)(F)F	Active		Active	Non-toxic	Active	Non-toxic	Active	≤ 50		
